Screens (PubChem)
In the library only some 2.7% were active in any assay of this set; here they are far more common.
ARFGAP1 inh – inhibits rat ARF GTPase activating protein 1; Arfgap1-stimulated ARF1 GTP hydrolysis, GDP FP detection; inhibition, % at 16.5 µM; actives 0.26% (n = 360,000);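 active = inhibition above a per-plate limit, mean inhibition of low control wells plus 3 SD, cut at about 25% in these data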;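 note: 0% = DMSO wells with enzyme and 100% = wells lacking Arfgap1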
Target sequence (Q62848 1-136 limits assumed): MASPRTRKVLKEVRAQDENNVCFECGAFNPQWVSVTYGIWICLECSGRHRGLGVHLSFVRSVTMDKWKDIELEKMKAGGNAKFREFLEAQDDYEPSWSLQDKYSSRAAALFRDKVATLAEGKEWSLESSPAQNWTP
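Material: rat Arfgap1 catalytic domain, aa 1-136; also added: human ARF1(Δ1-17)-GTP substrate; compound dosing: one concentration, 16.5 µM, DMSO 1.26%; incubation: GTP hydrolysis reaction 2 h at 25 °C; measured by: Tracer-displacement fluorescence polarization with EDTA stop, 620/688 nm; evaluation: % inhibition from polarization; repeats: one replicate per compound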
ASAP1 GAP inh – inhibitors of human ASAP1 ArfGAP activity; ASAP1-stimulated ARF1 GTP hydrolysis, GDP FP detection; inhibition, % at 16.5 µM; actives 0.19% (n = 360,000); AID 624377; in the data active = inhibition above about 25%;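 note: 0% = vehicle with enzyme and substrate and 100% = no enzyme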
PAFAH1B3 FP inh – blocks human PAF acetylhydrolase 1B catalytic subunit 3. Q15102. recombinant PAFAH1B3, FP-rhodamine probe, fluorescence polarization. inhibition, % at 3.39 µM. actives 0.28% (n = 340,000);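 active = inhibition above the screen-wide average of all tested compounds plus 3 SD, cut at about 25% in these data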;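 note: 0% = enzyme with DMSO only and 100% = wells lacking PAFAH1B3 protein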
Target sequence (Q15102 whole entry, looked up): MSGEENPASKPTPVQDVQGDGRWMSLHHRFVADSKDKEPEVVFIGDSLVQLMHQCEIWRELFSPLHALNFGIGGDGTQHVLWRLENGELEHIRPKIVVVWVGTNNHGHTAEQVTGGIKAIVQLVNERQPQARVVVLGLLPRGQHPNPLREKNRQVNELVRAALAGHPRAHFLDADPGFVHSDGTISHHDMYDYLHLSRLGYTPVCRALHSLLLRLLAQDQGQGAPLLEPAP
PAFAH2 FP inh – PAFAH2 (human) inhibition; inhibition, % at 3.39 µM; actives 0.99% (n = 340,000); AID 492956; Q99487; recombinant PAFAH2, FP-rhodamine activity probe, fluorescence polarization;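 active = inhibition above the mean over all tested compounds plus 3 SD, cut at about 30% in these data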;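 note: inhibitors block probe labeling of enzyme so polarization drops; 0% = enzyme with DMSO and 100% = wells lacking PAFAH2 protein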
PAFAH1B2 FP inh – blocks human PAF acetylhydrolase 1b catalytic subunit 2; P68402; inhibition, % at 3.39 µM; AID 492953; recombinant PAFAH1B2, FP-rhodamine activity probe, fluorescence polarization; actives 1.2% (n = 340,000);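 active = inhibition above the mean of all tested compounds plus 3 SD, cut at about 24% in these data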;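 note: 0% = enzyme with DMSO and 100% = wells lacking PAFAH1B2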
Target sequence (P68402 whole entry, looked up): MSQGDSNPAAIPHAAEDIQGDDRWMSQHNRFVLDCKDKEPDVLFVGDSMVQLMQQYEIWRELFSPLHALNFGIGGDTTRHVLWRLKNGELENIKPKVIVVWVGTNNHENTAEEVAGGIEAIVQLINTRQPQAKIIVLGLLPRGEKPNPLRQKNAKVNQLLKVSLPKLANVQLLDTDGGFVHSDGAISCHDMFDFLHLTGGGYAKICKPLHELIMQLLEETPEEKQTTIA
pPAFAH FP inh – pPAFAH (human) enzyme inhibition; Q13093; recombinant pPAFAH, FP-rhodamine probe fluorescence polarization; inhibition, % at 3.39 µM; actives 1.5% (n = 330,000); AID 463082;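 active = inhibition above the mean inhibition across the screen plus 3 SD, cut at about 25% in these data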;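 note: inhibitors block binding of the rhodamine activity-based probe so polarization drops; 0% = enzyme with DMSO and 100% = wells lacking pPAFAH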
pPAFAH confirm – pPAFAH (human) inhibition, confirmed; shares compounds with pPAFAH FP inh; inhibition, % at 3.39 µM; recombinant pPAFAH, FP-Rh probe fluorescence polarization; actives 72% (n = 2,300);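 active = mean inhibition of the triplicate above the hit cutoff set for the earlier primary screen, cut at about 25% in these data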;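 note: 0% = enzyme with DMSO and 100% = wells lacking pPAFAH enzyme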
* marks the source's active call; other numbers are inactive results; / = not tested or not shown.

SMILES | ARFGAP1 inh | ASAP1 GAP inh | PAFAH1B3 FP inh | PAFAH2 FP inh | PAFAH1B2 FP inh | pPAFAH FP inh | pPAFAH confirm
COc1cc(C=NNc2ccc(S(=O)(=O)Nc3ccccc3C(=O)O)cc2[N+](=O)[O-])ccc1O | -4.7 | 10.9 | 20.8 | 47.5* | 30.5* | 62.8* | 77.8*
COc1ccc(C(=O)C(=O)N2CCN(C(=O)c3ccccc3C(F)(F)F)CC2)cc1OC | 0.6 | 1.4 | / | / | / | / | /
O=C(Nc1ccc2nc(-c3ccco3)c(-c3ccco3)nc2c1)N1CCN(c2ccccn2)CC1 | -9.5 | -1.0 | 19.7 | 17.4 | 9.7 | 37.0* | 28.1*
Cc1ccc(C(=O)O/N=C(\N)c2ccccn2)cc1C | -6.2 | -2.7 | 4.0 | 15.4 | 3.6 | 7.8 | /
CCc1c(C)sc(NC(=O)CC#N)c1C#N | / | / | 7.6 | 20.5 | 9.2 | 34.5* | 15.4
O=C(Nc1nccs1)c1cccc(N2C(=O)c3cccc4c([N+](=O)[O-])ccc(c34)C2=O)c1 | 4.5 | 10.1 | 24.3 | 0.8 | 13.2 | -3.4 | /
CCCCC(CCc1ccccn1)C(=O)c1ccccc1 (stereo not given) | -5.6 | -10.5 | 8.9 | 4.0 | 4.2 | / | /
O=C(NCCCN1CCCC1)c1ccc(CS(=O)(=O)c2ccc(Cl)cc2)o1 | 3.7 | 9.2 | 10.9 | 8.6 | 4.4 | 0.3 | /
Cc1cc(O)ccc1N=Cc1c(C(F)(F)F)[nH][nH]c1=O | -0.2 | -3.7 | 20.8 | 26.9 | 15.8 | 74.3* | 10.5
CN(C)C(=O)NC(Nc1ccc(Cl)cc1Cl)C(Cl)(Cl)Cl (stereo not given) | 2.5 | 4.2 | 4.2 | 9.2 | 0.6 | 41.7* | 4.3
CCCCNC(=O)Oc1cc(CCl)on1 | / | / | / | / | / | 2.4 | /
O=C(c1ccc2nc(-c3ccco3)c(-c3ccco3)nc2c1)N1CCN(c2ncccn2)CC1 | -3.9 | -0.9 | 20.9 | 13.6 | 2.2 | 48.9* | 12.6
COc1ccc(C(=O)COC(=O)C2CCC(=O)N2)cc1 (stereo not given) | 4.2 | 11.4 | 2.3 | -12.4 | -1.6 | 2.6 | /
C/C(=N\NC(=O)c1cc(O)cc(O)c1)c1ccc(NC(=O)Cc2ccccc2)cc1 | -6.1 | -7.0 | 34.5* | 26.6 | 18.9 | 45.1* | 15.1
CN(C(=O)COC(=O)c1cc([N+](=O)[O-])ccc1N1CCCC1)C1CCS(=O)(=O)C1 (stereo not given) | 0.9 | -12.0 | 8.2 | -2.2 | 2.0 | -6.9 | /
O=C(NCCCNc1ccc(C(F)(F)F)cc1[N+](=O)[O-])c1ccc(F)cc1 | 4.2 | -9.9 | 3.9 | -0.9 | 5.5 | -0.7 | /
CCNC(=O)NC(=O)C(C)Sc1nc2ccccc2c(=O)n1-c1cccnc1 (stereo not given) | 4.0 | 2.2 | 8.1 | -5.5 | -6.7 | 4.8 | /
NS(=O)(=O)c1ccc(CCNC(=O)Nc2ccc(Cl)c(Cl)c2)cc1 | 10.6 | 0.9 | -9.8 | -7.2 | -0.4 | -8.0 | /
Nc1ccc(C(=O)N/N=C\c2cc(N=Nc3cccc4ccccc34)ccc2O)cc1 | 0.7 | -6.7 | 11.5 | 5.9 | 16.7 | 76.7* | 53.1*
CCCC(=O)Nc1sc(C)c(C)c1C#N | -5.4 | 5.4 | 2.2 | -5.8 | 1.9 | 1.4 | /
Cc1ccc(NS(=O)(=O)c2ccc(NC(=O)c3ccc(Br)o3)cc2)c(C)c1 | 7.0 | 7.1 | -19.3 | -38.3 | -16.8 | 14.8 | /
CCN1/C(=C/C=C/c2oc3ccc(-c4ccccc4)cc3[n+]2CC)Oc2ccc(-c3ccccc3)cc21 | 7.9 | 19.3 | 18.7 | 28.8 | 26.3* | 59.4* | 12.5
O=C(NCc1cccnc1)c1ccc(-c2ccccc2[N+](=O)[O-])o1 | 10.8 | 11.8 | 11.0 | -7.0 | -5.1 | 56.0* | 3.3
COC(=O)C1=C(C)N(Cc2cccc(C(F)(F)F)c2)C(=NCc2ccc(OC)cc2)NC1c1ccc(F)cc1 (stereo not given) | 0.6 | 5.4 | / | / | / | / | /
CCN(CC)CCNC(=O)c1ccc(NC(=O)c2cn(-c3ccc(F)cc3)nc2-c2cccc(OC)c2)cc1 | 9.0 | 11.9 | -1.2 | -14.2 | -2.9 | -13.6 | /
SMILES | ARFGAP1 inh | ASAP1 GAP inh | PAFAH1B3 FP inh | PAFAH2 FP inh | PAFAH1B2 FP inh | pPAFAH FP inh | pPAFAH confirm
O=C(OCc1cc(=O)n2ccsc2n1)c1ccccc1NCCO | -5.3 | 10.6 | 4.3 | 3.9 | 4.3 | 73.8* | 3.8
O=C(CC1Nc2cccc3cccc(c23)NC1=O)Nc1ccccc1 (stereo not given) | 6.0 | 1.4 | 18.1 | 58.4* | 4.2 | 51.8* | 11.8
CC(=O)c1c(OC(=O)c2ccccc2)c2ccccc2n1C | 0.9 | 3.8 | 5.3 | -4.3 | -6.1 | 81.5* | 9.1
Cc1ccccc1NS(=O)(=O)c1ccc(C(=O)N2CC(C)OC(C)C2)cc1 (stereo not given) | 7.4 | -1.1 | 5.9 | 5.8 | 9.2 | 13.2 | /
COc1cc(OC)cc(C(=O)NNC(=O)C2CCC2)c1 | 2.3 | -3.0 | / | / | / | / | /
O=C(O/N=C(\c1ccccc1)c1ccncc1)c1ccccc1Cl | -11.1 | -4.8 | 8.7 | 25.3 | 88.0* | 45.4* | 23.4
CCN(CC)C(C(=O)Nc1ccc2c(c1)OCO2)c1ccccc1 (stereo not given) | -7.3 | -13.7 | 5.6 | 9.7 | 6.2 | 43.5* | 3.8
NS(=O)(=O)c1ccc(N=Nc2c(O)c(C(=O)O)cc3ccccc23)cc1 | -11.7 | 7.0 | 12.8 | 15.8 | 2.6 | 40.9* | 26.2*
O=[N+]([O-])c1ccc(Cl)c2c1C1C=CCC1C(c1ccccn1)N2 (stereo not given) | -9.9 | 5.7 | 24.9 | 27.3 | 8.8 | 37.3* | 7.1
